pIC50: −log10 of the molar value. Calls of active or inactive are those of the source. The calls are words filed in the database; no cut-off is given here.
What was measured:
[1] = system: Schistosoma mansoni; assay: Antischistosomal activity against Schistosoma mansoni assessed as parasite killing after 2 hrs; type: functional, organism-based
Outline: (§1)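 Cultured ex vivo worms were exposed to 10 μM compound. Worm effects were scored by visual examination at time points over a 72 h time-course.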

[2] = system: Schistosoma mansoni; assay: Antischistosomal activity against Schistosoma mansoni assessed as parasite killing after 4 hrs; type: functional; outline: as §1
[3] = system: Schistosoma mansoni; assay: Antischistosomal activity against Schistosoma mansoni assessed as induction of parasite mortality after 8 hrs; type: functional; parameters: concentration or dose not given beside the values; outline: as §1
[4] = system: Schistosoma mansoni; assay: Antischistosomal activity against Schistosoma mansoni assessed as induction of parasite mortality after 16 hrs; type: functional; parameters: concentration or dose not given beside the values; outline: as §1
[5] = system: Schistosoma mansoni; assay: Antischistosomal activity against Schistosoma mansoni assessed as induction of parasite mortality after 24 hrs; type: functional; parameters: concentration or dose not given beside the values; outline: as §1
[6] = system: Schistosoma mansoni; assay: Antischistosomal activity against Schistosoma mansoni assessed as induction of parasite mortality after 48 hrs; type: functional; parameters: concentration or dose not given beside the values; outline: as §1
[7] = system: Schistosoma mansoni; assay: Antischistosomal activity against Schistosoma mansoni assessed as induction of parasite mortality after 72 hrs; type: functional; parameters: concentration or dose not given beside the values; outline: as §1
[8] = Induction of nitric oxide release at 10 uM in presence of Schistosoma mansoni recombinant TGR; type: functional
[9] = Induction of nitric oxide release at 10 uM in presence of Schistosoma mansoni recombinant TGR and NADPH; type: functional
[10] = Induction of nitric oxide release at 10 uM in presence of cysteine; type: physicochemical
[11] = molecular target: T1, Glutathione reductase, mitochondrial (Homo sapiens, UniProt P00390); assay: Inhibition of human recombinant GR after 15 mins in presence of NADPH
T1 sequence (P00390 whole entry): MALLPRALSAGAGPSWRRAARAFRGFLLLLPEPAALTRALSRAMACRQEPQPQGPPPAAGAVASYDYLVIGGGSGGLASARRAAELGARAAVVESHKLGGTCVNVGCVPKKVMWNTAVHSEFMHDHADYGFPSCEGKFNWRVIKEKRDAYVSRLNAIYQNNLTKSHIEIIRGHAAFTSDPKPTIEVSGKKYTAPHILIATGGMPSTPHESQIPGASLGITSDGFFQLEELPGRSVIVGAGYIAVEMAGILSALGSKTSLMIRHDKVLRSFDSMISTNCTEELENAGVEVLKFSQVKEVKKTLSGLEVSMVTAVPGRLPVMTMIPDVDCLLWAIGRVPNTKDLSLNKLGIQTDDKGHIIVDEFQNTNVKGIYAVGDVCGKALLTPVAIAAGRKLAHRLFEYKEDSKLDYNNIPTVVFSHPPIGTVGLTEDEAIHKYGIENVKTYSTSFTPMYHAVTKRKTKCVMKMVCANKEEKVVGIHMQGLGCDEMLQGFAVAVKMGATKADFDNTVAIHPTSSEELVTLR

[12] = molecular target: T2, Thioredoxin reductase 1, cytoplasmic (Rattus norvegicus, UniProt O89049); assay: Inhibition of rat recombinant TrxR1 after 10 mins
T2 sequence (O89049 whole entry): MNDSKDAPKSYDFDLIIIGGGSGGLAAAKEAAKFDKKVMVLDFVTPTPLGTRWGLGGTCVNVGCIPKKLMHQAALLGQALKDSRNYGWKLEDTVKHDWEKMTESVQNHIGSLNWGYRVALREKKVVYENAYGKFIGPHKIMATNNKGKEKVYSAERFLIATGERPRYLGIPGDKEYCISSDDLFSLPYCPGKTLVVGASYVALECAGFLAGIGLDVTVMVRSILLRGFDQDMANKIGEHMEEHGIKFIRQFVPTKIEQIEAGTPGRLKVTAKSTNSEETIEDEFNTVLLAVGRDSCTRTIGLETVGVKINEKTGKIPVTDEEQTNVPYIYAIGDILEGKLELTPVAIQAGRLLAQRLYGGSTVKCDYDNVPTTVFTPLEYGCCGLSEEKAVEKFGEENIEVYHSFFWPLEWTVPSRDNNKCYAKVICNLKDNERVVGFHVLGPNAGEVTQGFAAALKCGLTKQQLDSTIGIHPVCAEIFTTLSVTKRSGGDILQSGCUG

[13] = molecular target: T3, Thioredoxin glutathione reductase (Schistosoma mansoni, UniProt Q962Y6); assay: Inhibition of Schistosoma mansoni TGR
T3 sequence (Q962Y6 whole entry): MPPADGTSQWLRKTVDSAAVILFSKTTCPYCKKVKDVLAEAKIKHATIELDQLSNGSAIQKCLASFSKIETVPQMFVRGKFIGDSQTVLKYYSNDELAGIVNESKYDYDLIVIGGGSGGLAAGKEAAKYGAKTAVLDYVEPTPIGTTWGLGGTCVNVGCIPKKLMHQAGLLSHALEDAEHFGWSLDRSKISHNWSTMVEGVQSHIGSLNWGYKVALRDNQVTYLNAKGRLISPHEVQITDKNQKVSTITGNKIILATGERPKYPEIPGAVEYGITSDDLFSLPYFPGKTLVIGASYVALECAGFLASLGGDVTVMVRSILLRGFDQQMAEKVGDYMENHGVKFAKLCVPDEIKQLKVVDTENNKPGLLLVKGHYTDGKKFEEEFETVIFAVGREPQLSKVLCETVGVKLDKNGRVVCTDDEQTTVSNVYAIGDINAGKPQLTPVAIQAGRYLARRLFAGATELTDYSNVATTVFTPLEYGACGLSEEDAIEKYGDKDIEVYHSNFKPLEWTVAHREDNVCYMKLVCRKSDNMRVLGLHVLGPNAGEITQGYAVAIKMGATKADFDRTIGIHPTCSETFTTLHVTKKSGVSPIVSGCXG

[14] = Reactivity with cysteine at 0.1 mM in 0.1M phosphate buffer assessed as amount of compound unreacted by HPLC
[15] = system: Schistosoma mansoni; assay: Antischistosomal activity against Schistosoma mansoni assessed as induction of parasite sluggish movement after 16 hrs; type: functional, organism-based; outline: as §1

SMILES	Activity [1]	Activity [2]	Activity [3]	Activity [4]	Activity [5]	Activity [6]	Activity [7]	Activity [8]	Activity [9]	Activity [10]	pIC50 [11]	pIC50 [12]	pIC50 [13]	Activity [14]	Activity [15]
N#Cc1c(-c2ccc(C(F)(F)F)cc2)no[n+]1[O-]	inactive	inactive	12%	20%	64%	80%	100%	2%	22%	80%	4.34	> 4.90	–	–	–
COc1cccc(-c2no[n+]([O-])c2C#N)c1	inactive	inactive	inactive	inactive	7%	12%	20%	2%	9%	52%	< 4.30	< 3.40	–	–	–
COc1ccccc1-c1no[n+]([O-])c1C#N	inactive	inactive	–	11%	40%	50%	60%	–	–	–	–	–	–	–	–
O=C(c1cccs1)c1no[n+]([O-])c1C(=O)c1cccs1	inactive	inactive	inactive	inactive	inactive	inactive	inactive	–	–	–	–	–	7.40	Active	–
NC(=O)c1c(-c2ccccc2)no[n+]1[O-]	inactive	inactive	12%	27%	60%	100%	100%	–	–	–	< 4.30	< 3.40	4.75	–	–
N#Cc1c(-c2ccco2)no[n+]1[O-]	inactive	inactive	10%	40%	70%	100%	100%	2%	16%	60%	< 4.30	3.46	5.55	–	–
Cc1ccc(-c2no[n+]([O-])c2C#N)cc1	inactive	inactive	inactive	15%	50%	55%	70%	1%	15%	58%	< 4.30	< 3.40	–	–	–
N#Cc1c(-c2cccc(O)c2)no[n+]1[O-]	inactive	inactive	–	inactive	inactive	inactive	inactive	–	–	–	–	–	–	–	–
COc1ccc(-c2no[n+]([O-])c2C#N)cc1	inactive	inactive	inactive	10%	29%	60%	100%	2%	10%	55%	< 4.30	< 3.40	–	–	–
O=C(O)c1c(-c2ccccc2)no[n+]1[O-]	inactive	inactive	inactive	inactive	inactive	inactive	inactive	2%	7%	10%	< 4.30	< 3.40	6.20	–	–
N#Cc1c(-c2cccc([N+](=O)[O-])c2)no[n+]1[O-]	inactive	inactive	inactive	–	10%	15%	21%	2%	16%	72%	< 4.30	3.82	–	–	Active
